29 compounds from ChEMBL document CHEMBL4024775, “Quinazolinone-Based Anticancer Agents: Synthesis, Antiproliferative SAR, Antitubulin Activity, and Tubulin Co-crystal Structure” (J Med Chem, 2018) can be followed below.

A word on the inhibition: it is the drop in the measured response relative to a control, in per cent. As a reminder, the GI50 is the concentration at which growth is held to half of that of the control. A word on the IC50: it is the point on the concentration scale where inhibition reaches its midpoint. Read a low IC50 as greater potency in that assay.

The target in assay [1] is T1, Steryl-sulfatase (Homo sapiens) (UniProt P08842).
T1 sequence (whole entry): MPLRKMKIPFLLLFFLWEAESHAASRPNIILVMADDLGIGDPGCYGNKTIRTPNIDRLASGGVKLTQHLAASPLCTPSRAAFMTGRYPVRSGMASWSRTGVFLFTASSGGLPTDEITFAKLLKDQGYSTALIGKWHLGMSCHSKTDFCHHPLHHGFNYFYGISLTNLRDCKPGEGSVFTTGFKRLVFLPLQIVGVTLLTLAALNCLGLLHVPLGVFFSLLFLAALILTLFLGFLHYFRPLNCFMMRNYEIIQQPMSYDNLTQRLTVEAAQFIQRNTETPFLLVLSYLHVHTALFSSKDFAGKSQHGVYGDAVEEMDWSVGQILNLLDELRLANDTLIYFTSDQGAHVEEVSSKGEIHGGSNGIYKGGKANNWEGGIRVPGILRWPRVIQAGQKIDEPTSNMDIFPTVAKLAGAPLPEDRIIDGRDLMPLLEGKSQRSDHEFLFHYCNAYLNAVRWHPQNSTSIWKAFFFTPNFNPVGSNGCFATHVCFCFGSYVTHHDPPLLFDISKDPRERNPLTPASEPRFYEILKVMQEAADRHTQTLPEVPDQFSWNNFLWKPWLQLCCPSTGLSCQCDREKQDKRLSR
The assay is described as follows: Inhibition of STS in human JEG3 cells at 100 uM using [6,7-3H]E1S as substrate after 3 hrs by liquid scintillation spectrometry. Type of assay: cell-based. An outline of the steps: (§1)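 JEG-3 cells were lysed in RIPA buffer and protein measured by BCA. Lysate (50 µg protein) was incubated 3 h in PBS with [6,7-3H]E1S at 20 µM final (unlabeled E1S added), with or without inhibitor. [4-14C]E1 tracked procedural losses. E1 was separated by toluene partition and counted by scintillation. Activity taken as pmol E1/h/mg protein and expressed as percent inhibited.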

Assay [2] deals with MDA-MB-231. The assay is described as follows: Antiproliferative activity against human MDA-MB-231 cells after 96 hrs by WST-1 cell proliferation assay. It is filed as functional. Conditions: MDA-MB-231, 96 h. The gist of the method:
(§2)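 Cells kept in RPMI-1640 with 10% FBS, penicillin and streptomycin at 37 °C, 5% CO2. Seeded at 5000 cells/well and exposed to 10-9–10-4 M compound or vehicle for 96 h. Live cells were read by WST-1. Viability was taken as percent of mean control and used to derive GI50. Triplicate experiments, mean values.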

Assay [3] in a line: Inhibition of bovine brain tubulin polymerization preincubated for 15 mins followed by GTP addition measured after 20 mins by spectrophotometric analysis. Further details: species or system Bos taurus. The gist of the method: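 Bovine brain tubulin 1.0 mg/mL (10 µM) was preincubated without GTP with varied compound concentrations for 15 min at 30 °C, then chilled and given GTP (0.4 mM final). After a 0 °C baseline, turbidity rise was followed for 20 min after a jump to 30 °C. IC50 is the concentration that halves the turbidity increase.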

In another assay the test system is DU-145. Description: Antiproliferative activity against human DU145 cells after 96 hrs by WST-1 cell proliferation assay. It is filed as functional. Particulars: DU-145, 96 h. The gist of the method: as §2
On the technique in general: Formazan colour is commonly taken as a measure of viable cells.

In assay [4] the target is T1, Steryl-sulfatase (Homo sapiens). Description: Inhibition of STS in human JEG3 cells at 10 uM using [6,7-3H]E1S as substrate after 3 hrs by liquid scintillation spectrometry. Type of assay: cell-based. An outline of the steps: as §1
The next assay is filed under the species Bos taurus. Description: Inhibition of [3H]colchicine binding to bovine brain tubulin at 5 uM after 10 mins by DEAE-cellulose filter method relative to control. An outline of the steps: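 Bovine brain tubulin 0.1 mg/mL (1.0 µM) with 5.0 µM [3H]colchicine and inhibitor at 5.0 µM, incubated 10 min at 37 °C. CA-4 served as comparator.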
For assay [5], the system named is RPMI-8226. Description: Antitumor activity against human RPMI8226 cell lines xenografted in NCr-nude mouse assessed as tumor growth inhibition at 40 mg/kg, po for 28 days measured on day 53. Type of assay: functional. Conditions: RPMI-8226, po, read-out: TGI. An outline of the steps:
(§3)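 Female NCr-nude mice, 4-6 weeks old. 6 x 10^6 tumor cells mixed with an equal volume of Matrigel were implanted subcutaneously in the left flank. At about 100 mm3, mice were randomized into 3 groups of 6. Oral vehicle or compound given for 28 days. Tumor weight estimated as (w2 x l)/2 and read at day 53, 18 days after dosing ended.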
Background: Xenograft models place foreign cells or tissue in a host animal.

The subject of assay [6] is RPMI-8226. Description: Antitumor activity against human RPMI8226 cell lines xenografted in NCr-nude mouse assessed as tumor growth inhibition at 20 mg/kg, po for 28 days measured on day 53. It is filed as functional. Conditions: RPMI-8226, po, read-out: TGI. An outline of the steps: as §3
Assay [7] relates to MDA-MB-231. The assay is described as follows: Antiproliferative activity against human MDA-MB-231 cells after 48 hrs by MTT assay. It is filed as functional. Conditions: MDA-MB-231, 48 h.

Active and inactive are the calls of the source. The calls are words filed in the database; no cut-off is given here.

Turning to `COc1cc2c(cc1OS(N)(=O)=O)NC(=O)N(Cc1cccc(OC)c1OC)C2`, in assay [1], the inhibition entry is “inactive”. The values for the GI50 in the assay with MDA-MB-231 [2] and in the assay on DU-145 were 0.4 µM and 0.8 µM, respectively. Also, the midpoint of inhibition in assay [3], the IC50, lay at 8.6 µM.
Turning to `CCc1cc2c(cc1OS(N)(=O)=O)CCN(Cc1cc(OC)c(OC)c(OC)c1)C2`, in [1], the inhibition entry was “Active”.
On to `COc1cc2c(cc1OS(N)(=O)=O)NC(=O)N(Cc1ccccc1Cl)C2`, for which the inhibition in assay [1] was 70 to 80%; in the assay listed under Bos taurus, 43%. Besides, the 50% growth inhibitory concentration (GI50) in the assay with MDA-MB-231 [2] turned out to be 0.2 µM; in the assay on DU-145, 0.5 µM. The inhibition entry in assay [4] was “Active”. In assay [3], the IC50 was found to be 5 µM.
For `COc1cc2c(cc1OS(N)(=O)=O)NC(=O)N(Cc1ccccc1)C2`, the inhibition entry in [1] is “inactive”. Moreover, the GI50 in the assay with MDA-MB-231 [2] and with DU-145 was > 100 µM throughout.
For the compound `COc1cc2c(cc1O)NC(=O)N(Cc1ccccc1F)C2`, the 50% growth inhibitory concentration (GI50) in the assay on MDA-MB-231 [2] and in the assay on DU-145 was > 100 µM each time.
With `COc1cc2c(cc1O)NC(=O)N(Cc1ccccc1OC)C2`, the GI50 with MDA-MB-231 [2] was 5.7 µM; with DU-145, 2.2 µM.
For `COc1cc2c(cc1O)NC(=O)N(Cc1ccccc1Cl)C2`, in that order: 5 µM and 5.6 µM.
`COc1cc2c(cc1O)NC(=O)N(Cc1cccc(Cl)c1)C2`: the figures for the GI50 with MDA-MB-231 [2] and in the assay on DU-145 were > 100 µM and 81 µM, respectively.
In assay [1], `COc1cc2c(cc1OS(N)(=O)=O)NC(=O)N(Cc1ccccc1F)C2` came in with an inhibition of 20 to 25%. In addition, the figures for the GI50 in the assay with MDA-MB-231 [2] and in the assay on DU-145 were 4.5 µM and 4.8 µM, respectively.
`COc1cccc(CN2Cc3cc(OC)c(O)cc3NC2=O)c1`: the GI50 in the assay on MDA-MB-231 [2] and in the assay on DU-145 was > 100 µM each time.
With `COc1ccc(CN2Cc3cc(OC)c(O)cc3NC2=O)cc1`, the GI50 in the assay on MDA-MB-231 [2] and with DU-145 was > 100 µM each time.
With `COc1cc2c(cc1O)NC(=O)N(Cc1ccccc1)C2`, the GI50 in the assay with MDA-MB-231 [2] and in the assay with DU-145 was > 100 µM in each case.
For the compound `COc1cccc(CN2Cc3cc(OC)c(OS(N)(=O)=O)cc3NC2=O)c1`, the GI50 in the assay with MDA-MB-231 [2] was 34 µM; in the assay with DU-145, 33 µM.
With `COc1cc2c(cc1OS(N)(=O)=O)NC(=O)N(Cc1ccccc1C)C2`, the inhibition in assay [1] was 20 to 25%. For the same compound, the GI50 in the assay with MDA-MB-231 [2] was 7.4 µM; in the assay with DU-145 it was 60 µM.
Consider `COc1cc2c(cc1OS(N)(=O)=O)NC(=O)N(Cc1cc(OC)c(OC)c(OC)c1)C2`, for which the inhibition entry in assay [1] was “inactive”. Moreover, the GI50 in the assay on MDA-MB-231 [2] and in the assay with DU-145 was 0.1 µM in each case. In [3], inhibition was half-maximal at 5.6 µM (IC50).
Regarding `COc1cc2c(cc1OS(N)(=O)=O)NC(=O)N(Cc1cccc(Cl)c1)C2`, the inhibition in assay [1] is 70 to 80%. Further, the GI50 in the assay with MDA-MB-231 [2] turned out to be 2.2 µM; in the assay on DU-145 it was 3.2 µM. In addition, in assay [4], the inhibition entry was “Active”.
Regarding `COc1cc(CN2CCc3cc(O)ccc3C2)cc(OC)c1OC`, the inhibition result in assay [1] was “Active”.
Turning to `COc1ccc(OC)c(CN2Cc3cc(OC)c(OS(N)(=O)=O)cc3NC2=O)c1`, in assay [1], the inhibition result is “inactive”. Also, the GI50 with MDA-MB-231 [2] and in the assay with DU-145 was 0.05 µM each time. Further, the inhibition in the assay filed under Bos taurus was found to be 61%. The IC50 in [3] was found to be 2.5 µM.
On to `COc1ccccc1CN1Cc2cc(OC)c(OS(N)(=O)=O)cc2NC1=O`, for which the figures for the inhibition (in assay [1]; in the assay listed under Bos taurus) were 70 to 80% and 55%, respectively. Further, the GI50 turned out to be 0.2 µM with MDA-MB-231 [2] and 0.3 µM in the assay with DU-145. Moreover, the inhibition in vivo at 40 mg/kg with RPMI-8226 [5] worked out at 31%. Also, the inhibition entry in [4] was “Active”. Besides, the midpoint of inhibition in [3], the IC50, lay at 2.5 µM. Moreover, the inhibition in vivo at 20 mg/kg with RPMI-8226 [6] amounted to 27%.
In the case of `COc1cc2c(cc1O)NC(=O)N(Cc1cc(OC)c(OC)c(OC)c1)C2`, the GI50 in the assay on MDA-MB-231 [2] was 9.3 µM; with DU-145, 8.4 µM.
Turning to `COc1cc2c(cc1O)NC(=O)N(Cc1cccc(OC)c1OC)C2`, the results for the GI50 in the assay with MDA-MB-231 [2] and in the assay with DU-145 were 8.3 µM and 8.5 µM, respectively.
Compound `COc1cc2c(cc1OS(N)(=O)=O)CCN(Cc1cc(Br)c(OC)c(OC)c1)C2` displayed an inhibition in assay [1] of 45%.
`COc1ccc(OC)c(CN2Cc3cc(OC)c(O)cc3NC2=O)c1`: the inhibition entry in assay [1] is “inactive”. Moreover, the concentration for 50% growth inhibition (GI50) in the assay with MDA-MB-231 [2] worked out at 2.3 µM; in the assay with DU-145, 1.5 µM.
As for `COc1cc2c(cc1O)NC(=O)N(Cc1ccccc1C)C2`, the GI50 in the assay with MDA-MB-231 [2] and in the assay with DU-145 was > 100 µM throughout.
On to `COc1ccc(/C=C\c2cc(OC)c(OC)c(OC)c2)cc1O` [COMBRETASTATIN A4], for which, in the assay on MDA-MB-231 [7], the GI50 came out at 0.045 µM. That is a double-digit nanomolar value.
As to `COc1ccc(CN2Cc3cc(OC)c(OS(N)(=O)=O)cc3NC2=O)cc1`, the inhibition entry in assay [1] is “inactive”. The GI50 with MDA-MB-231 [2] and in the assay with DU-145 was > 100 µM in each case.
Turning to `COc1cc(CN2CCc3cc(OS(N)(=O)=O)ccc3C2)cc(OC)c1OC`, in assay [1], the inhibition entry was “Active”.
In the case of `CCc1cc2c(cc1OS(N)(=O)=O)CCN(Cc1cc(Br)c(OC)c(OC)c1)C2`, the inhibition result in assay [1] was “Active”.
Still for that read-out and setting: in the case of `COc1cc2c(cc1O)CCN(Cc1cc(Br)c(OC)c(OC)c1)C2` it was “Active”.
